Source: ChEMBL document CHEMBL3797186, “Single Residue Substitutions That Confer Voltage-Gated Sodium Ion Channel Subtype Selectivity in the NaV1.7 Inhibitory Peptide GpTx-1” (J Med Chem, 2016)
Positions of bridges follow the written chain, without caps; N, C: chain ends. Residues, ends and D or L forms follow the SMILES beside them.

These compounds were tested against Sodium channel protein type 5 subunit alpha (Homo sapiens, UniProt Q14524) (assay: Inhibition of human Nav1.5 expressed in HEK293 cells assessed as inward peak current by ion-works quattro patch clamp electrophysiology method). Details: not given.
Sequence of Sodium channel protein type 5 subunit alpha (Q14524 whole entry): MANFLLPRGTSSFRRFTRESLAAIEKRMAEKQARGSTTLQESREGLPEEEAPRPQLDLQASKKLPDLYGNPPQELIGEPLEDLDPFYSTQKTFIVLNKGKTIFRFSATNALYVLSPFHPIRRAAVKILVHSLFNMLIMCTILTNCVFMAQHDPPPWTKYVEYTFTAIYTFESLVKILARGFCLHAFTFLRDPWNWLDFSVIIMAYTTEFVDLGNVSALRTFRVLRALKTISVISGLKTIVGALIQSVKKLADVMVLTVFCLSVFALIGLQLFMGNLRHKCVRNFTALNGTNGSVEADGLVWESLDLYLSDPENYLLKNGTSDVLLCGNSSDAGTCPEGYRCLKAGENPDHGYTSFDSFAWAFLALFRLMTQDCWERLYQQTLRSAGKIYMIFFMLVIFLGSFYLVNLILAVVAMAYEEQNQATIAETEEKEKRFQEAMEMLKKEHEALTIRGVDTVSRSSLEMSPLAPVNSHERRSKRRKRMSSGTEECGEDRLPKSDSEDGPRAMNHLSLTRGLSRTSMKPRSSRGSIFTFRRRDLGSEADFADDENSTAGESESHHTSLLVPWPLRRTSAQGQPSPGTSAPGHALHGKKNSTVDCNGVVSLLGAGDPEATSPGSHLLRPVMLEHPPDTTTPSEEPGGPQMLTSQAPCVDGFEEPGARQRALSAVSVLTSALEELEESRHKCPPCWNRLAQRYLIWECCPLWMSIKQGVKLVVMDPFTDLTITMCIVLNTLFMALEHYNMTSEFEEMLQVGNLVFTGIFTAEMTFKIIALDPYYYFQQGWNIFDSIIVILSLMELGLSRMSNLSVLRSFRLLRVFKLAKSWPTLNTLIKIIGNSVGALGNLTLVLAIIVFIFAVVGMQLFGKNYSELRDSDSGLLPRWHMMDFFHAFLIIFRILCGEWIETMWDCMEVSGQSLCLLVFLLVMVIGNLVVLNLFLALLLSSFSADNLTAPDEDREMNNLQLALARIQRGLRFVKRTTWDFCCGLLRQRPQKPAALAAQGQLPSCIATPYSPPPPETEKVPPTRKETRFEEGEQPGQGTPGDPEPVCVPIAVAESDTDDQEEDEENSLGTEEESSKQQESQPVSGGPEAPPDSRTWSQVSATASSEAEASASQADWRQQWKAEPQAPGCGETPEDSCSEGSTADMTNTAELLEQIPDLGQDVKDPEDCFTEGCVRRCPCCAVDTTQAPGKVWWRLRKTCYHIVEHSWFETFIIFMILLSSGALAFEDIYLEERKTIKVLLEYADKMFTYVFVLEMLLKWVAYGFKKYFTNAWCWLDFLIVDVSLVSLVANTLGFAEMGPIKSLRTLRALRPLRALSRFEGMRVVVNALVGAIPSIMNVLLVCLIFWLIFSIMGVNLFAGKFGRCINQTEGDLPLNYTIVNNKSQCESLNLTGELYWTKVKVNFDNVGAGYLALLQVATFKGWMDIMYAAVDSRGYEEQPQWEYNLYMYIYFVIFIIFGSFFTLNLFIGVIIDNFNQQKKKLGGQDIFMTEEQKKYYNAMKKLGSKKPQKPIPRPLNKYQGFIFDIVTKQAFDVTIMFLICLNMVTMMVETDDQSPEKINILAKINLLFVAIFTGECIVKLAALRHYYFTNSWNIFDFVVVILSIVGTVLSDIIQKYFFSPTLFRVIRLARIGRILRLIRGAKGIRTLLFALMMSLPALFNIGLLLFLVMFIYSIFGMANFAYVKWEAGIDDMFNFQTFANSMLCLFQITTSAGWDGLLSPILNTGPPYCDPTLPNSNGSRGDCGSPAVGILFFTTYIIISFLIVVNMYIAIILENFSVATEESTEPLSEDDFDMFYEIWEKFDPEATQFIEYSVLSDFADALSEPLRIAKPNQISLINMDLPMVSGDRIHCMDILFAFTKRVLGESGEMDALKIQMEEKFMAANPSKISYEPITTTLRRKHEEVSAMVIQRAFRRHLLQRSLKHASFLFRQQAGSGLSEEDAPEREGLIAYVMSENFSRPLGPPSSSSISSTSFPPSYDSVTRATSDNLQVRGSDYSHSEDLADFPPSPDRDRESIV
Type: cell-based
How it was run: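 Stable HEK293 line expressing human NaV1.5, recorded by population patch clamp on the IonWorks Quattro.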

| Structure (SMILES) | IC50 [µM] |
| --- | --- |
| CC[C@H](C)[C@@H]1NC(=O)[C@@H]2CSSC[C@@H]3NC(=O)[C@H](C(C)C)NC(=O)[C@H](CC(C)C)NC(=O)[C@H](CC(N)=O)NC(=O)[C@@H]4CCCN4C(=O)[C@H](CCCNC(=N)N)NC(=O)[C@H](CSSC[C@H](NC(=O)[C@@H](N)CC(=O)O)C(=O)N[C@@H](CC(C)C)C(=O)NCC(=O)N[C@@H](Cc4ccccc4)C(=O)N[C@@H](CCSC)C(=O)N[C@@H](CCCNC(=N)N)C(=O)N[C@@H](CCCCN)C(=O)N2)NC(=O)[C@H](CSSC[C@@H](C(=O)N[C@@H](CCCCN)C(=O)N[C@@H](Cc2ccc(O)cc2)C(=O)N[C@H](C(=O)N[C@@H](Cc2ccccc2)C(N)=O)C(C)C)NC(=O)[C@H](Cc2c[nH]c4ccccc24)NC(=O)[C@H](CCCCN)NC(=O)[C@H](Cc2cnc[nH]2)NC(=O)[C@H]([C@@H](C)O)NC(=O)[C@H](CCCNC(=N)N)NC(=O)[C@H](CO)NC3=O)NC(=O)[C@H](CCCCN)NC(=O)[C@H](CC(=O)O)NC(=O)[C@H](CC(N)=O)NC(=O)[C@H](CCCNC(=N)N)NC(=O)[C@@H]2CCCN2C1=O (H-DCLGFMRKCIPRNDKCCRPNLVCSRTHKWCKYVF-NH2; disulfide 2-17, 9-23, 16-30) | > 4.8 |
| CSCC[C@@H]1NC(=O)[C@H](Cc2ccccc2)NC(=O)CNC(=O)[C@H](CC(C)C)NC(=O)[C@@H](NC(=O)[C@@H](N)CC(=O)O)CSSC[C@@H]2NC(=O)[C@@H]3CSSC[C@@H](C(=O)N[C@@H](CCCCN)C(=O)N[C@@H](Cc4ccc(O)cc4)C(=O)N[C@H](C(=O)N[C@@H](Cc4ccccc4)C(N)=O)C(C)C)NC(=O)[C@H](Cc4c[nH]c5ccccc45)NC(=O)[C@H](CCCCN)NC(=O)[C@H](Cc4cnc[nH]4)NC(=O)[C@H]([C@@H](C)O)NC(=O)[C@H](CCCNC(=N)N)NC(=O)[C@H](CO)NC(=O)[C@H](CSSC[C@H](NC(=O)[C@H](CCCCN)NC(=O)[C@H](CCCNC(=N)N)NC1=O)C(=O)N[C@@H](CO)C(=O)N1CCC[C@H]1C(=O)N[C@@H](CC(=O)O)C(=O)N[C@@H](CC(N)=O)C(=O)N[C@@H](CC(=O)O)C(=O)N[C@@H](CCCCN)C(=O)N3)NC(=O)[C@H](C(C)C)NC(=O)[C@H](CC(C)C)NC(=O)[C@H](CC(N)=O)NC(=O)[C@@H]1CCCN1C(=O)[C@H](CCCNC(=N)N)NC2=O (H-DCLGFMRKCSPDNDKCCRPNLVCSRTHKWCKYVF-NH2; disulfide 2-17, 9-23, 16-30) | > 2.7 |
| CSCC[C@@H]1NC(=O)[C@H](Cc2ccccc2)NC(=O)CNC(=O)[C@H](CC(C)C)NC(=O)[C@@H](NC(=O)[C@@H](N)CC(=O)O)CSSC[C@@H]2NC(=O)[C@@H]3CSSC[C@@H](C(=O)N[C@@H](CCCCN)C(=O)N[C@@H](Cc4ccc(O)cc4)C(=O)N[C@H](C(=O)N[C@@H](Cc4ccccc4)C(N)=O)C(C)C)NC(=O)[C@H](Cc4c[nH]c5ccccc45)NC(=O)[C@H](CCCCN)NC(=O)[C@H](Cc4cnc[nH]4)NC(=O)[C@H]([C@@H](C)O)NC(=O)[C@H](CCCNC(=N)N)NC(=O)[C@H](CO)NC(=O)[C@H](CSSC[C@H](NC(=O)[C@H](CCCCN)NC(=O)[C@H](CCCNC(=N)N)NC1=O)C(=O)N[C@@H](Cc1cnc[nH]1)C(=O)N1CCC[C@H]1C(=O)N[C@@H](CC(=O)O)C(=O)N[C@@H](CC(N)=O)C(=O)N[C@@H](CC(=O)O)C(=O)N[C@@H](CCCCN)C(=O)N3)NC(=O)[C@H](C(C)C)NC(=O)[C@H](CC(C)C)NC(=O)[C@H](CC(N)=O)NC(=O)[C@@H]1CCCN1C(=O)[C@H](CCCNC(=N)N)NC2=O (H-DCLGFMRKCHPDNDKCCRPNLVCSRTHKWCKYVF-NH2; disulfide 2-17, 9-23, 16-30) | > 5 |
| CC[C@H](C)[C@@H]1NC(=O)[C@@H]2CSSC[C@@H]3NC(=O)[C@H](C(C)C)NC(=O)[C@H](CC(C)C)NC(=O)[C@H](CC(N)=O)NC(=O)[C@@H]4CCCN4C(=O)[C@H](CCCNC(=N)N)NC(=O)[C@H](CSSC[C@H](NC(=O)[C@@H](N)CC(=O)O)C(=O)N[C@@H](CC(C)C)C(=O)NCC(=O)N[C@@H](Cc4ccccc4)C(=O)N[C@@H](CCSC)C(=O)N[C@@H](CCCNC(=N)N)C(=O)N[C@@H](CCCCN)C(=O)N2)NC(=O)[C@H](CSSC[C@@H](C(=O)N[C@@H](CCCCN)C(=O)N[C@@H](Cc2ccc(O)cc2)C(=O)N[C@@H](Cc2c[nH]c4ccccc24)C(=O)N[C@@H](Cc2ccccc2)C(N)=O)NC(=O)[C@H](Cc2c[nH]c4ccccc24)NC(=O)[C@H](CCCCN)NC(=O)[C@H](Cc2c[nH]cn2)NC(=O)[C@H]([C@@H](C)O)NC(=O)[C@H](CCCNC(=N)N)NC(=O)[C@H](CO)NC3=O)NC(=O)[C@H](CCCCN)NC(=O)[C@H](CC(=O)O)NC(=O)[C@H](CC(N)=O)NC(=O)[C@H](CC(=O)O)NC(=O)[C@@H]2CCCN2C1=O (H-DCLGFMRKCIPDNDKCCRPNLVCSRTHKWCKYWF-NH2; disulfide 2-17, 9-23, 16-30) | > 5 |
| CSCC[C@@H]1NC(=O)[C@H](Cc2ccccc2)NC(=O)CNC(=O)[C@H](CC(C)C)NC(=O)[C@@H](NC(=O)[C@@H](N)CC(=O)O)CSSC[C@@H]2NC(=O)[C@@H]3CSSC[C@@H](C(=O)N[C@@H](CCCCN)C(=O)N[C@@H](Cc4ccc(O)cc4)C(=O)N[C@H](C(=O)N[C@@H](Cc4ccccc4)C(N)=O)C(C)C)NC(=O)[C@H](Cc4c[nH]c5ccccc45)NC(=O)[C@H](CCCCN)NC(=O)[C@H](Cc4cnc[nH]4)NC(=O)[C@H]([C@@H](C)O)NC(=O)[C@H](CCCNC(=N)N)NC(=O)[C@H](CO)NC(=O)[C@H](CSSC[C@H](NC(=O)[C@H](CCCCN)NC(=O)[C@H](CCCNC(=N)N)NC1=O)C(=O)N[C@@H](Cc1ccc(O)cc1)C(=O)N1CCC[C@H]1C(=O)N[C@@H](CC(=O)O)C(=O)N[C@@H](CC(N)=O)C(=O)N[C@@H](CC(=O)O)C(=O)N[C@@H](CCCCN)C(=O)N3)NC(=O)[C@H](C(C)C)NC(=O)[C@H](CC(C)C)NC(=O)[C@H](CC(N)=O)NC(=O)[C@@H]1CCCN1C(=O)[C@H](CCCNC(=N)N)NC2=O (H-DCLGFMRKCYPDNDKCCRPNLVCSRTHKWCKYVF-NH2; disulfide 2-17, 9-23, 16-30) | > 5 |
| CC[C@H](C)[C@@H]1NC(=O)[C@@H]2CSSC[C@@H]3NC(=O)[C@H](C(C)C)NC(=O)[C@H](CC(C)C)NC(=O)[C@H](CC(N)=O)NC(=O)[C@@H]4CCCN4C(=O)[C@H](CCCNC(=N)N)NC(=O)[C@H](CSSC[C@H](NC(=O)[C@@H](N)CC(=O)O)C(=O)N[C@@H](CC(C)C)C(=O)NCC(=O)N[C@@H](Cc4ccccc4)C(=O)N[C@@H](CCSC)C(=O)N[C@@H](CCCNC(=N)N)C(=O)N[C@@H](CCCCN)C(=O)N2)NC(=O)[C@H](CSSC[C@@H](C(=O)N[C@@H](CCCCN)C(=O)N[C@@H](Cc2ccc(O)cc2)C(=O)N[C@H](C(=O)N[C@@H](Cc2ccccc2)C(N)=O)C(C)C)NC(=O)[C@H](Cc2c[nH]c4ccccc24)NC(=O)[C@H](CCCCN)NC(=O)[C@H](Cc2cnc[nH]2)NC(=O)[C@H]([C@@H](C)O)NC(=O)[C@H](CCCNC(=N)N)NC(=O)[C@H](CO)NC3=O)NC(=O)[C@H](CCCCN)NC(=O)[C@H](CC(=O)O)NC(=O)[C@H](CCCCN)NC(=O)[C@H](CC(=O)O)NC(=O)[C@@H]2CCCN2C1=O (H-DCLGFMRKCIPDKDKCCRPNLVCSRTHKWCKYVF-NH2; disulfide 2-17, 9-23, 16-30) | > 5 |
| CC[C@H](C)[C@@H]1NC(=O)[C@@H]2CSSC[C@@H]3NC(=O)[C@H](C(C)C)NC(=O)[C@H](CC(C)C)NC(=O)[C@H](CC(N)=O)NC(=O)[C@@H]4CCCN4C(=O)[C@H](CCCNC(=N)N)NC(=O)[C@H](CSSC[C@H](NC(=O)[C@@H](N)CC(=O)O)C(=O)N[C@@H](CC(C)C)C(=O)NCC(=O)N[C@@H](Cc4ccccc4)C(=O)N[C@@H](CCSC)C(=O)N[C@@H](CCCNC(=N)N)C(=O)N[C@@H](CCCCN)C(=O)N2)NC(=O)[C@H](CSSC[C@@H](C(=O)N[C@@H](CCCCN)C(=O)N[C@@H](Cc2ccc(O)cc2)C(=O)N[C@H](C(=O)N[C@@H](Cc2ccccc2)C(N)=O)C(C)C)NC(=O)[C@H](Cc2c[nH]c4ccccc24)NC(=O)[C@H](CCCCN)NC(=O)[C@H](Cc2cnc[nH]2)NC(=O)[C@H]([C@@H](C)O)NC(=O)[C@H](CCCNC(=N)N)NC(=O)[C@H](CO)NC3=O)NC(=O)[C@H](CCCCN)NC(=O)[C@H](CC(=O)O)NC(=O)[C@H](CC(N)=O)NC(=O)[C@H](CCCCN)NC(=O)[C@@H]2CCCN2C1=O (H-DCLGFMRKCIPKNDKCCRPNLVCSRTHKWCKYVF-NH2; disulfide 2-17, 9-23, 16-30) | > 4.7 |

Same assay, conditions: hek293

| Structure (SMILES) | IC50 [µM] |
| --- | --- |
| CC[C@H](C)[C@@H]1NC(=O)[C@@H]2CSSC[C@@H]3NC(=O)[C@H](C(C)C)NC(=O)[C@H](CC(C)C)NC(=O)[C@H](CC(N)=O)NC(=O)[C@@H]4CCCN4C(=O)[C@H](CCCNC(=N)N)NC(=O)[C@H](CSSC[C@H](NC(=O)[C@@H](N)CC(=O)O)C(=O)N[C@@H](CC(C)C)C(=O)NCC(=O)N[C@@H](Cc4ccccc4)C(=O)N[C@@H](CCSC)C(=O)N[C@@H](CCCNC(=N)N)C(=O)N[C@@H](CCCCN)C(=O)N2)NC(=O)[C@H](CSSC[C@@H](C(=O)N[C@@H](CCCCN)C(=O)N[C@@H](Cc2ccc(O)cc2)C(=O)N[C@H](C(=O)N[C@@H](Cc2ccccc2)C(=O)O)C(C)C)NC(=O)[C@H](Cc2c[nH]c4ccccc24)NC(=O)[C@H](CCCCN)NC(=O)[C@H](Cc2cnc[nH]2)NC(=O)[C@H]([C@@H](C)O)NC(=O)[C@H](CCCNC(=N)N)NC(=O)[C@H](CO)NC3=O)NC(=O)[C@H](CCCCN)NC(=O)[C@H](CC(=O)O)NC(=O)[C@H](CC(N)=O)NC(=O)[C@H](CC(=O)O)NC(=O)[C@@H]2CCCN2C1=O (stereo in doubt; 158) | > 5 |
